XBP1 UPR activ – activators of adaptive arm of unfolded protein response (XBP1). CHO-XBP1 luciferase reporter, IRE1-XBP1 UPR activation, luminescence; percent of tunicamycin response, DMSO as zero. activation, % at 20 µM. 330,000 tested, 0.33% active;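 active means versus positive control, 20 µM dose yields 30% or more activation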
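incubation = overnight seeding at 37 °C, 6 h compound treatment at 37 °C | assay system = CHO-XBP1 cells stably carrying IRE1-XBP1-driven luciferase reporter | input = 1000 cells per well | detection = luciferase luminescence | dosing = single point, 20 µM final compound, 1% DMSO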
CHOP inhibitor – CHOP inhibition in unfolded protein response; AID 2732; CHO-K1 CHOP-promoter luciferase, tunicamycin-induced, 15-18 h; inhibition, % at 10 µM; 220,000 tested, 3.8% active;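 active means compounds that reduced the stress-induced luciferase reporter signal by more than about 70% of percent inhibition, limit read from the data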
Bfl-1 A1 inh – inhibitors of the anti-apoptotic protein A1, read as caspase activation. MEF A1-2A-BIM cells, Caspase-Glo 3/7 luminescence, 3 h; percent of clofoctol response, vehicle zero. caspase activation, % (no concentration beside the values). 330,000 tested, 0.066% active;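 active means over half of replicate activation scores above 10%, or exactly half above 10 with the replicate mean above 10; inconclusive means replicate mean below 10 yet half the replicates above 10; inactive means over half of replicates below 10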
UPR CHOP act – activators of apoptotic arm of unfolded protein response (CHOP). AID 449763. CHO-CHOP luciferase reporter, UPR activation, luminescence; percent of tunicamycin response over DMSO baseline. activation, % at 10 µM. 330,000 tested, 0.34% active;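 active means at 10 µM dose, activation of 40% or more, normalized to positive control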
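Test system: CHO CHOP reporter cells. Input: 500 CHO-CHOP cells per well. Medium: F12 with 10% FBS. Technique: luciferase luminescence. Measure: percent activation relative to tunicamycin control. Dosing: 10 µM compound, 0.5% DMSO. Timing: 16-18 h cell attachment, then 6 h compound exposure, 37 °C.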
Hits are given with their value; n = inactive; u = inconclusive; x = no result shown. Only a selection was taken, and hits are over-represented in it overall.

SMILES	XBP1 UPR activ	CHOP inhibitor	Bfl-1 A1 inh	UPR CHOP act
CC(C)c1nc2sc3ccccc3c(=O)c2c(=O)n1Cc1ccccc1	n	n	n	n
CCc1cccc(NC(=O)CS(=O)Cc2nc(-c3ccc(C)cc3)oc2C)c1 (stereo not drawn)	n	93	n	n
Cc1ccccc1Nc1nc(N)nc(CSc2nnnn2-c2ccccc2)n1	n	n	n	n
CCOC(=O)c1sc(NC(=O)CSc2n[nH]c(-c3ccncc3)n2)c(C#N)c1C	n	85.0	n	n
COc1ccc2c(C)cc(SCC(=O)Nc3cc(C(N)=O)cc(C(N)=O)c3)nc2c1	n	n	n	n
O=C(O)CCNC1C=CS(=O)(=O)C1 (stereo not drawn)	n	n	n	n
COC(=O)c1cc[n+](CC(=O)c2ccccc2)cc1	n	n	n	n
O=C(N/N=C/c1c(O)ccc2ccccc12)c1cccc(C(F)(F)F)c1	n	77.8	n	n
COc1ccc2[nH]c(C)c(CCN(Cc3cccs3)C(=S)Nc3ccc(F)cc3)c2c1	n	78	n	n
Clc1cc(Br)ccc1OCCOCCOc1cccc2cccnc12	n	70.6	n	n
Cc1nnsc1C(=O)N/N=C/c1ccc2ccccc2c1O	n	75	n	n
COC(=O)c1c(NC(=O)c2ccc(N(C)S(=O)(=O)c3ccc(C)cc3)cc2)sc2c1CCCC2	n	n	n	n
COc1cccc(CN2CCNC(=O)C2CC(=O)N2CCCCO2)c1OC (stereo not drawn)	n	n	n	n
C=CCN(CC=C)S(=O)(=O)c1ccc(F)cc1	n	79	n	n
O=C1NC(=O)/C(=C\c2ccccc2OCc2ccc([N+](=O)[O-])cc2)N1	n	n	n	n
CCOC(=O)c1cnc(SC)nc1Sc1ccccc1	n	75	n	n
CCC(C)(NC(=O)c1ccc(=O)[nH]c1)C(=O)NC1CCCC1 (stereo not drawn)	n	n	n	n
O=c1/c(=C\c2cccn2-c2ccccc2)sc2nc3ccccc3n12	x	n	x	x
O=c1c2ccccc2c(-c2ccc(O)cc2)nn1-c1cccc(C(F)(F)F)c1	n	94	n	n
Cc1ccc2nc(Cl)c(/C=N/NC(=O)[C@H]3C[C@@H]3c3ccccc3)cc2c1	n	74	n	n
CCOc1ccc(NC(=S)NC(C)c2cccs2)cc1 (stereo not drawn)	n	n	n	n
CC(=O)/C(=C/N(C)C)C(=O)Nc1ccc(Cl)cc1Cl	n	n	n	n
O=C(CSc1n[nH]c(-c2ccccc2)n1)N1CCOCC1	n	x	n	n
N#Cc1ccccc1NC(=O)COC(=O)/C=C/c1cn(-c2ccccc2)nc1-c1ccc(Cl)cc1	x	n	x	x
Cc1onc(-c2ccccc2Cl)c1C(=O)Nc1nnc(-c2ccc(Br)cc2)s1	n	n	n	n
SMILES	XBP1 UPR activ	CHOP inhibitor	Bfl-1 A1 inh	UPR CHOP act
Cc1ccc(-n2nnnc2C(Cl)(Cl)c2nnnn2-c2ccc(C)cc2)cc1	n	80	n	n
Cc1cnc(C(=O)OCC(=O)Nc2ccc(Cl)cc2)cn1	n	n	n	n
COc1ccc(S(=O)(=O)Nc2ccc3ccccc3c2)cc1C	n	89.2	n	n
O=C(NCc1cccnc1)c1ccc(-c2ccc(Cl)cc2)o1	n	n	n	n
Cc1c(C(=O)NCc2ccoc2)oc2ccc3c(c12)C(=O)CC(C)(C)O3	n	n	n	n
CCCCCSc1nc2c(c(=O)[nH]c(=O)n2C)n1C(C)C	n	88.5	n	n
O=C(/C=C/c1ccccc1[N+](=O)[O-])NCc1ccncc1	n	n	n	n
CC1(C)Oc2ccc3ccc(=O)oc3c2/C(=C/Nc2ccccn2)C1=O	n	92	n	n
O=C1NC(=O)/C(=C\c2ccc(OCc3cccc([N+](=O)[O-])c3)cc2)N1	n	76.0	n	n
c1ccc(COc2cccc(CN3CCN(c4ccccn4)CC3)c2)cc1	n	n	n	n
Cn1c(NC(=O)c2cc(Cl)ccc2Cl)cc(=O)n(C)c1=O	n	n	n	n
N=C1/C(=C/c2cccn2CCOc2ccccc2)C(=O)N=C2SC=C(c3ccccc3)N12	n	n	n	n
CC(=O)N(CCN(C(C)=O)c1ccccc1)c1ccccc1	n	n	n	n
Cc1cc(Nc2ccccc2)c2c([N+](=O)[O-])c(C)cc(C)c2n1	n	92	n	n
CCCc1ccc(OCc2ccc(C(=O)OC)o2)c(OC)c1	n	78	n	n
COc1ccc(C(CNC(=O)c2sccc2C)N2CCOCC2)cc1 (stereo not drawn)	n	x	n	n
O=C(NC1CCCC1)C1CCC(=O)N1C1CCCC1 (stereo not drawn)	n	n	n	n
Cc1nc(C(C)NC(=O)CCc2nnc(Cc3c[nH]c4ccccc34)o2)cs1 (stereo not drawn)	n	n	n	n
Cc1cc(Cl)c(S(=O)(=O)NC2CCCC2)cc1OCC(=O)NC1CCCCC1	n	70	n	n
CCCN(CC(=O)Nc1cc(Cl)cc(Cl)c1)CC(=O)Nc1ccc(F)c(F)c1F	n	76	n	n
Fc1cccc(C2CC(c3cccc(Br)c3)Nc3nnnn32)c1 (stereo not drawn)	n	83	n	n
C=C1C(=O)[C@@]23[C@H](O)C[C@@H]4C(C)(C)CC[C@H](O)[C@@]4(C)[C@@H]2CC[C@@H]1[C@H]3O	n	98.5	n	n
O=C(c1cc(-c2cccc(O)c2)on1)N1CCN(C(c2ccccc2)c2ccccc2)CC1	n	78.0	u	n
Cc1ccc(-c2nc(-c3cccnc3)no2)c(C)c1	n	73	n	n
Cc1cc(=O)[nH]c(NN=C2CCC(C(C)(C)C)CC2)n1 (stereo not drawn)	n	82.1	n	n
SMILES	XBP1 UPR activ	CHOP inhibitor	Bfl-1 A1 inh	UPR CHOP act
CN1CCN(NC(=O)c2ccc(F)cc2)CC1	n	n	n	n
CN(C)CCNC(=O)COc1cccc2c1OC(C)(C)C2	n	n	n	n
Cc1ccc2[nH]c3c(N4CCc5ccccc5C4)ncnc3c2c1	n	74.0	n	n
Cc1cc(C)cc(NS(=O)(=O)c2ccc3c(c2)c(=O)n(C)c(=O)n3C)c1	n	93	n	n
COc1ccc(O)c(/C=N/n2c(-c3ccco3)csc2=Nc2cccnc2)c1	n	n	n	n
CC(C)N(CCNC(=O)C1CCC(=O)N1Cc1ccc(F)cc1)Cc1ccccc1 (stereo not drawn)	n	x	n	n
CCOC(=O)c1ccc(NC(=O)Nc2ccc3c4c(cccc24)C(=O)N3CC)cc1	n	83	n	n
CO/N=C/NC(=O)NOCc1ncc(C(F)(F)F)cc1Cl	n	n	n	n
CC1CC(C)CN(CCCOc2ccccc2[N+](=O)[O-])C1 (stereo not drawn)	n	n	n	n
COc1cc(/C=N/NC(=O)c2nnn(-c3nonc3N)c2C(C)C)ccc1OCc1ccc(F)cc1	n	x	n	n

Screening results from PubChem.
